Data from ChEMBL document CHEMBL1828552, “Synthesis and studies of novel 2-(4-cyano-3-trifluoromethylphenyl amino)-4-(quinoline-4-yloxy)-6-(piperazinyl/piperidinyl)-s-triazines as potential antimicrobial, antimycobacterial and anticancer agents” (2011).
Converted amounts (≈) assume the structure as drawn.

test system: DU-145; assay: Cytotoxicity against […] human DU145 cells after 48 hrs by SRB assay; format: functional; details: DU-145, 48 h
Procedure, shortened: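 SRB assay in DU-145 cells grown in RPMI 1640 with 10% FBS and 2 mM L-glutamine. Cells were plated and held 24 h before addition of four 10-fold concentrations. After 48 h, cells were TCA-fixed, stained with 0.4% SRB and read at 540 nm. GI50, TGI and LC50 were derived against time-zero and control wells; each value is the mean of three experiments.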

Question: What does the source list for N#Cc1ccc(Nc2nc(Oc3ccnc4ccccc34)nc(N3CCN(c4cccc(C(F)(F)F)c4)CC3)n2)cc1C(F)(F)F?
Answer: GI50: 38.7 µM; LC50 (concentration giving 50% net cell kill relative to time zero): > 100 µM; TGI: 74.1 µM

test system: Pseudomonas aeruginosa; assay: Antibacterial activity against 10^5 CFU/mL Pseudomonas aeruginosa MTCC 741 after 24 hrs by disc diffusion technique; format: functional; details: not given
Procedure, shortened: (§1)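 Disc diffusion on Mueller–Hinton agar poured 5 mm deep. The surface was swabbed with a 10⁵ CFU/mL […] suspension. Filter-paper discs 6.25 mm in diameter were soaked in compound in DMSO and placed on the agar. Plates were incubated 24 h at 37 ± 1 °C, and the inhibition zone was measured in mm. A DMSO disc served as blank.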

Question: Which “inhibition zone (IZ)” value does the source give for N#Cc1ccc(Nc2nc(Oc3ccnc4ccccc34)nc(N3CCN(c4cccc(C(F)(F)F)c4)CC3)n2)cc1C(F)(F)F here?
Answer: 25 mm

test system: Klebsiella pneumoniae; assay: Antibacterial activity against 10^5 CFU/mL Klebsiella pneumoniae MTCC 109 after 24 hrs by disc diffusion technique; format: functional; details: not given; procedure, shortened: as §1

Question: How did the “inhibition zone (IZ)” value turn out when N#Cc1ccc(Nc2nc(Oc3ccnc4ccccc34)nc(N3CCN(c4cccc(C(F)(F)F)c4)CC3)n2)cc1C(F)(F)F was run?
Answer: 23 mm

test system: Salmonella typhi; assay: Antibacterial activity against 10^5 CFU/mL Salmonella typhi MTCC 733 after 24 hrs by disc diffusion technique; format: functional, Salmonella enterica subsp. enterica serovar Typhi; details: not given
Procedure, shortened: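 Disc diffusion. Mueller-Hinton agar autoclaved 120 °C 30 min, poured 5 mm deep. Surface swabbed with 10⁵ CFU/mL suspension […]. 6.25 mm filter-paper discs soaked in compound in DMSO; DMSO-only disc as blank. Incubated 37 ± 1 °C, 24 h for bacteria or 48 h for fungi. Ciprofloxacin and ketoconazole discs as reference drugs. Inhibition zone measured in mm.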

Question: For N#Cc1ccc(Nc2nc(Oc3ccnc4ccccc34)nc(N3CCN(c4cccc(C(F)(F)F)c4)CC3)n2)cc1C(F)(F)F, which “inhibition zone (IZ)” value is on record?
Answer: 27 mm

test system: Mycobacterium tuberculosis; assay: Antimycobacterial activity against 10^4 to 10^7 CFU/mL Mycobacterium tuberculosis H37Rv at 6.25 ug/ml by BACTEC MGIT method; format: functional; details: not given
Procedure, shortened: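 Primary screen at 6.25 in the BACTEC MGIT system: modified Middlebrook 7H9 broth tubes with compound, seeded with 10⁴-10⁷ CFU/mL H37Rv plus 0.1 mL egg-based L.J. medium. Incubated at 37 ± 1 °C and read daily from day 2 under UV light against positive and uninoculated controls.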

Question: For N#Cc1ccc(Nc2nc(Oc3ccnc4ccccc34)nc(N3CCN(c4cccc(C(F)(F)F)c4)CC3)n2)cc1C(F)(F)F, which inhibition at 6.25 µg/mL is on record?
Answer: 99%

test system: Staphylococcus aureus; assay: Antibacterial activity against 10^5 CFU/mL Staphylococcus aureus MTCC 96 after 24 hrs by disc diffusion technique; format: functional; details: not given; procedure, shortened: as §1

Question: Which “inhibition zone (IZ)” value does the source give for N#Cc1ccc(Nc2nc(Oc3ccnc4ccccc34)nc(N3CCN(c4cccc(C(F)(F)F)c4)CC3)n2)cc1C(F)(F)F here?
Answer: 28 mm

test system: Candida albicans; assay: Antifungal activity against 10^5 CFU/mL Candida albicans MTCC 183 after 48 hrs by disc diffusion technique; format: functional; details: not given

Question: With N#Cc1ccc(Nc2nc(Oc3ccnc4ccccc34)nc(N3CCN(c4cccc(C(F)(F)F)c4)CC3)n2)cc1C(F)(F)F as the molecule, how does the “inhibition zone (IZ)” value read?
Answer: 26 mm

test system: Escherichia coli; assay: Antibacterial activity against 10^5 CFU/mL Escherichia coli MTCC 739 after 24 hrs by agar streak dilution method; format: functional; details: MTCC 739, 24 h
Procedure, shortened: (§2)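 Agar streak dilution. Stock 100 µg/mL in DMSO; graded amounts were mixed into molten nutrient agar and poured at 4–5 mm depth. Plates carried serial dilutions over […]. About 10⁵ CFU/mL of each bacterium was applied, and plates were incubated at 37 ± 1 °C for 24 h. MIC was read from the dilution series.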

Question: For N#Cc1ccc(Nc2nc(Oc3ccnc4ccccc34)nc(N3CCN(c4cccc(C(F)(F)F)c4)CC3)n2)cc1C(F)(F)F, which MIC is on record?
Answer: 12.5 µg/mL (≈ 19.6 µM)

test system: Bacillus cereus; assay: Antibacterial activity against 10^5 CFU/mL Bacillus cereus MTCC 619 after 24 hrs by disc diffusion technique; format: functional; details: not given; procedure, shortened: as §1

Question: With N#Cc1ccc(Nc2nc(Oc3ccnc4ccccc34)nc(N3CCN(c4cccc(C(F)(F)F)c4)CC3)n2)cc1C(F)(F)F as the molecule, how does the “inhibition zone (IZ)” value read?
Answer: 28 mm

test system: Candida albicans; assay: Antifungal activity against 10^5 CFU/mL Candida albicans MTCC 183 after 48 hrs by agar streak dilution method; format: functional; details: MTCC 183, 48 h
Procedure, shortened: (§3)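 Agar streak dilution for fungi. Stock 100 µg/mL in DMSO; graded amounts were mixed into molten Sabouraud dextrose agar and poured at 4–5 mm depth. Serial dilutions ran over […]. About 10⁵ CFU/mL inoculum was applied, with incubation at 37 ± 1 °C for 48 h. MIC was read from the dilution series.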

Question: Which MIC does the source give for N#Cc1ccc(Nc2nc(Oc3ccnc4ccccc34)nc(N3CCN(c4cccc(C(F)(F)F)c4)CC3)n2)cc1C(F)(F)F here?
Answer: 25 µg/mL (≈ 39.3 µM)

test system: Escherichia coli; assay: Antibacterial activity against 10^5 CFU/mL Escherichia coli MTCC 739 after 24 hrs by disc diffusion technique; format: functional; details: not given; procedure, shortened: as §1

Question: Which “inhibition zone (IZ)” value does the source give for N#Cc1ccc(Nc2nc(Oc3ccnc4ccccc34)nc(N3CCN(c4cccc(C(F)(F)F)c4)CC3)n2)cc1C(F)(F)F here?
Answer: 26 mm

test system: Bacillus cereus; assay: Antibacterial activity against 10^5 CFU/mL Bacillus cereus MTCC 619 after 24 hrs by agar streak dilution method; format: functional; details: MTCC 619, 24 h; procedure, shortened: as §2

Question: N#Cc1ccc(Nc2nc(Oc3ccnc4ccccc34)nc(N3CCN(c4cccc(C(F)(F)F)c4)CC3)n2)cc1C(F)(F)F was tested. Which MIC did it give?
Answer: 6.25 µg/mL (≈ 9.82 µM)

test system: Shigella flexneri; assay: Antibacterial activity against 10^5 CFU/mL Shigella flexneri MTCC 1457 after 24 hrs by disc diffusion technique; format: functional; details: not given; procedure, shortened: as §1

Question: How did the “inhibition zone (IZ)” value turn out when N#Cc1ccc(Nc2nc(Oc3ccnc4ccccc34)nc(N3CCN(c4cccc(C(F)(F)F)c4)CC3)n2)cc1C(F)(F)F was run?
Answer: 25 mm

test system: Pseudomonas aeruginosa; assay: Antibacterial activity against 10^5 CFU/mL Pseudomonas aeruginosa MTCC 741 after 24 hrs by agar streak dilution method; format: functional; details: MTCC 741, 24 h; procedure, shortened: as §2

Question: Which MIC does the source give for N#Cc1ccc(Nc2nc(Oc3ccnc4ccccc34)nc(N3CCN(c4cccc(C(F)(F)F)c4)CC3)n2)cc1C(F)(F)F here?
Answer: 6.25 µg/mL (≈ 9.82 µM)

test system: Proteus vulgaris; assay: Antibacterial activity against 10^5 CFU/mL Proteus vulgaris MTCC 1771 after 24 hrs by agar streak dilution method; format: functional; details: MTCC 1771, 24 h; procedure, shortened: as §2

Question: How did the MIC turn out when N#Cc1ccc(Nc2nc(Oc3ccnc4ccccc34)nc(N3CCN(c4cccc(C(F)(F)F)c4)CC3)n2)cc1C(F)(F)F was run?
Answer: 12.5 µg/mL (≈ 19.6 µM)

test system: Aspergillus niger; assay: Antifungal activity against 10^5 CFU/mL Aspergillus niger MTCC 282 after 48 hrs by disc diffusion technique; format: functional; details: not given

Question: N#Cc1ccc(Nc2nc(Oc3ccnc4ccccc34)nc(N3CCN(c4cccc(C(F)(F)F)c4)CC3)n2)cc1C(F)(F)F was tested. Which “inhibition zone (IZ)” value did it give?
Answer: 27 mm

test system: Aspergillus fumigatus; assay: Antifungal activity against 10^5 CFU/mL Aspergillus fumigatus MTCC 343 after 48 hrs by disc diffusion technique; format: functional; details: not given

Question: How did the “inhibition zone (IZ)” value turn out when N#Cc1ccc(Nc2nc(Oc3ccnc4ccccc34)nc(N3CCN(c4cccc(C(F)(F)F)c4)CC3)n2)cc1C(F)(F)F was run?
Answer: 27 mm

test system: Aspergillus clavatus; assay: Antifungal activity against 10^5 CFU/mL Aspergillus clavatus MTCC 1323 after 48 hrs by agar streak dilution method; format: functional; details: MTCC 1323, 48 h; procedure, shortened: as §3

Question: Which MIC does the source give for N#Cc1ccc(Nc2nc(Oc3ccnc4ccccc34)nc(N3CCN(c4cccc(C(F)(F)F)c4)CC3)n2)cc1C(F)(F)F here?
Answer: 12.5 µg/mL (≈ 19.6 µM)

test system: Proteus vulgaris; assay: Antibacterial activity against 10^5 CFU/mL Proteus vulgaris MTCC 1771 after 24 hrs by disc diffusion technique; format: functional; details: not given; procedure, shortened: as §1

Question: Which “inhibition zone (IZ)” value does the source give for N#Cc1ccc(Nc2nc(Oc3ccnc4ccccc34)nc(N3CCN(c4cccc(C(F)(F)F)c4)CC3)n2)cc1C(F)(F)F here?
Answer: 25 mm

test system: Aspergillus clavatus; assay: Antifungal activity against 10^5 CFU/mL Aspergillus clavatus MTCC 1323 after 48 hrs by disc diffusion technique; format: functional; details: not given

Question: How did the “inhibition zone (IZ)” value turn out when N#Cc1ccc(Nc2nc(Oc3ccnc4ccccc34)nc(N3CCN(c4cccc(C(F)(F)F)c4)CC3)n2)cc1C(F)(F)F was run?
Answer: 28 mm

test system: Shigella flexneri; assay: Antibacterial activity against 10^5 CFU/mL Shigella flexneri MTCC 1457 after 24 hrs by agar streak dilution method; format: functional; details: MTCC 1457, 24 h; procedure, shortened: as §2

Question: How did the MIC turn out when N#Cc1ccc(Nc2nc(Oc3ccnc4ccccc34)nc(N3CCN(c4cccc(C(F)(F)F)c4)CC3)n2)cc1C(F)(F)F was run?
Answer: 12.5 µg/mL (≈ 19.6 µM)

test system: Klebsiella pneumoniae; assay: Antibacterial activity against 10^5 CFU/mL Klebsiella pneumoniae MTCC 109 after 24 hrs by agar streak dilution method; format: functional; details: MTCC 109, 24 h; procedure, shortened: as §2

Question: How did the MIC turn out when N#Cc1ccc(Nc2nc(Oc3ccnc4ccccc34)nc(N3CCN(c4cccc(C(F)(F)F)c4)CC3)n2)cc1C(F)(F)F was run?
Answer: 25 µg/mL (≈ 39.3 µM)

test system: Aspergillus niger; assay: Antifungal activity against 10^5 CFU/mL Aspergillus niger MTCC 282 after 48 hrs by agar streak dilution method; format: functional; details: MTCC 282, 48 h; procedure, shortened: as §3

Question: Which MIC does the source give for N#Cc1ccc(Nc2nc(Oc3ccnc4ccccc34)nc(N3CCN(c4cccc(C(F)(F)F)c4)CC3)n2)cc1C(F)(F)F here?
Answer: 12.5 µg/mL (≈ 19.6 µM)

test system: Staphylococcus aureus; assay: Antibacterial activity against 10^5 CFU/mL Staphylococcus aureus MTCC 96 after 24 hrs by agar streak dilution method; format: functional; details: MTCC 96, 24 h; procedure, shortened: as §2

Question: With N#Cc1ccc(Nc2nc(Oc3ccnc4ccccc34)nc(N3CCN(c4cccc(C(F)(F)F)c4)CC3)n2)cc1C(F)(F)F as the molecule, how does the MIC read?
Answer: 6.25 µg/mL (≈ 9.82 µM)

test system: Aspergillus fumigatus; assay: Antifungal activity against 10^5 CFU/mL Aspergillus fumigatus MTCC 343 after 48 hrs by agar streak dilution method; format: functional; details: MTCC 343, 48 h; procedure, shortened: as §3

Question: With N#Cc1ccc(Nc2nc(Oc3ccnc4ccccc34)nc(N3CCN(c4cccc(C(F)(F)F)c4)CC3)n2)cc1C(F)(F)F as the molecule, how does the MIC read?
Answer: 25 µg/mL (≈ 39.3 µM)

test system: Salmonella typhi; assay: Antibacterial activity against 10^5 CFU/mL Salmonella typhi MTCC 733 after 24 hrs by agar streak dilution method; format: functional, Salmonella enterica subsp. enterica serovar Typhi; details: Salmonella enterica, MTCC 733, 24 h

Question: How did the MIC turn out when N#Cc1ccc(Nc2nc(Oc3ccnc4ccccc34)nc(N3CCN(c4cccc(C(F)(F)F)c4)CC3)n2)cc1C(F)(F)F was run?
Answer: 12.5 µg/mL (≈ 19.6 µM)
